The subject of one data set is B16. Description: Cytotoxicity of compound towards B-16 melanoma cells, expressed as survival ratio of cells. The format is functional, Mus musculus.
Another data set deals with TIG-1-20. As to the kind of experiment: Cytotoxicity of compound towards TIG-1-20 hybrobrast cells, expressed as survival ratio of cells. It counts as functional, Homo sapiens.
Data set [1] can be described thus: Solubility in water at room temperature. The format is physicochemical. Conditions: read-out: S. The gist of the method:
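Excess boron compound was dissolved, and the undissolved material was removed by membrane filtration. Boron concentration of the saturated solution was measured by ICP-AES. Three replicates, mean ± SE.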

In brackets after ≈: the same amount, converted by molar mass.

The values that follow come from ChEMBL document CHEMBL1128357, “Synthesis and biological properties of water-soluble p-boronophenylalanine derivatives. Relationship between water solubility, cytotoxicity, and cellular uptake” (J Med Chem, 1995).

As for `NC(Cc1ccc(B(O)O)cc1)C(=O)O` (configuration not stated), the Survival ratio in the data set on B16 and in the data set with TIG-1-20 was 20% throughout. The solubility in data set [1] is 7.7 mM (≈ 1.61 mg/mL).

Take `NC(Cc1ccc(B(O)O)cc1)C(=O)NC(COC(CO)CO)COC(CO)CO` (configuration not stated): the Survival ratio with B16 stood at 62%; in the data set with TIG-1-20, 73%. For the same compound, the solubility in data set [1] was determined as 1200 mM (≈ 516 mg/mL).

Turning to `NC(Cc1ccc(B(O)O)cc1)C(=O)NC(CO)CO` (configuration not stated), the figures for the Survival ratio with B16 and in the data set with TIG-1-20 were 60% and 71%, respectively. The solubility in data set [1] was 660 mM (≈ 186 mg/mL).

Consider `NC(Cc1ccc(B(O)O)cc1)C(=O)NCCO` (configuration not stated), for which the Survival ratio with B16 is on record as 60%; with TIG-1-20 it was 66%. Further, the solubility in data set [1] turned out to be 600 mM (≈ 151 mg/mL).
